Values after ≈ are worked out from the molar mass of the structure shown.
Assays:
Candida tropicalis [1] = test: Antifungal activity against Candida tropicalis ATCC 750 by broth microdilution assay; assay type: functional
Outline: (§1)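 CLSI M27-A3 broth microdilution. Compounds diluted to 1 mg/ml in 1% DMSO. Fluconazole (1 mg/ml) served as positive control, 1% DMSO as vehicle control, with media and culture controls. Triplicate at each concentration, repeated thrice. Inocula came from YPDA stocks subcultured in broth for 48 h at 37 °C.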

Candida albicans [2] = test: Antifungal activity against clinical isolates of Candida albicans 2367 by broth microdilution assay; assay type: functional; outline: as §1
Candida albicans [3] = test: Antifungal activity against clinical isolates of Candida albicans 2323 by broth microdilution assay; assay type: functional; outline: as §1
Candida albicans [4] = test: Antifungal activity against clinical isolates of Candida albicans 2779 by broth microdilution assay; assay type: functional; outline: as §1
Candida tropicalis [5] = test: Antifungal activity against clinical isolates of Candida tropicalis 2029 by broth microdilution assay; assay type: functional; outline: as §1
Candida albicans [6] = test: Antifungal activity against Candida albicans ATCC 10261 by broth microdilution assay; assay type: functional; outline: as §1
Candida tropicalis [7] = test: Antifungal activity against clinical isolates of Candida tropicalis 2356 by broth microdilution assay; assay type: functional; outline: as §1
Candida albicans [8] = test: Cytotoxicity against Candida albicans ATCC 10261 at 1/4 MIC after 24 hrs by WST1 assay; assay type: functional
Outline: (§2)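 Candida cells were exposed to MIC and sub-MIC levels for 24 h in microplates, then to WST-1/CEC dye for 30 min at 37 °C. Plates were shaken 1 min and the reaction stopped with 1% SDS. Formazan was read at 450 nm. % cytotoxicity = 100 × (cell control − experimental)/cell control. Triplicates, mean ± SD.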

Candida tropicalis [9] = test: Antifungal activity against clinical isolates of Candida tropicalis 2356 at 2 times MIC after 48 hrs by disc diffusion assay; assay type: functional
Outline: (§3)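 Cells (10^3 cells ml−1) grown in YPD were mixed into molten agar (~40 °C) and poured into 100-mm plates. Filter discs (4 mm) were spotted with 10 µl of compound at 1/2 × MIC, MIC or 2 × MIC. Fluconazole and 1% DMSO were the controls. Plates were incubated at 37 °C for 48 h and inhibition zone diameters recorded in mm.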

Candida tropicalis [10] = test: Cytotoxicity against Candida tropicalis ATCC 750 at 1/2 MIC after 24 hrs by WST1 assay
Candida tropicalis [11] = test: Inhibition of ergosterol biosynthesis in Candida tropicalis 2356 assessed as ergosterol content at MIC after 16 hrs by spectrophotometer analysis; assay type: functional; design: scale not given: the % may be the effect or the level left
Outline: (§4)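 Cells were pelleted and washed, and wet weight taken. Pellets were saponified in 25% alcoholic KOH at 85 °C for 1 h. Sterols were extracted into n-heptane/water. Ergosterol content is expressed relative to untreated control cells.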

Candida albicans [12] = test: Antifungal activity against clinical isolates of Candida albicans 2367 at 2 times MIC after 48 hrs by disc diffusion assay; assay type: functional; outline: as §3
Candida albicans [13] = test: Antifungal activity against clinical isolates of Candida albicans 2367 at MIC after 48 hrs by disc diffusion assay; assay type: functional; outline: as §3
Candida albicans [14] = test: Antifungal activity against clinical isolates of Candida albicans 2367 at half MIC after 48 hrs by disc diffusion assay; assay type: functional; outline: as §3
Candida albicans [15] = test: Antifungal activity against clinical isolates of Candida albicans 2323 at half MIC after 48 hrs by disc diffusion assay; assay type: functional; outline: as §3
Candida albicans [16] = test: Antifungal activity against clinical isolates of Candida albicans 2779 at 2 times MIC after 48 hrs by disc diffusion assay; assay type: functional; outline: as §3
Candida albicans [17] = test: Inhibition of ergosterol biosynthesis in Candida albicans 2323 assessed as ergosterol content at MIC after 16 hrs by spectrophotometer analysis; assay type: functional; design: scale not given: the % may be the effect or the level left; outline: as §4
Candida tropicalis [18] = test: Inhibition of ergosterol biosynthesis in Candida tropicalis ATCC 750 assessed as ergosterol content at 1/2 MIC after 16 hrs by spectrophotometer analysis; assay type: functional; design: scale not given: the % may be the effect or the level left; outline: as §4
Candida albicans [19] = test: Inhibition of ergosterol biosynthesis in Candida albicans 2367 assessed as ergosterol content at 1/2 MIC after 16 hrs by spectrophotometer analysis; assay type: functional; design: scale not given: the % may be the effect or the level left; outline: as §4
Candida tropicalis [20] = test: Cytotoxicity against Candida tropicalis ATCC 750 at MIC after 24 hrs by WST1 assay
Candida albicans [21] = test: Inhibition of ergosterol biosynthesis in Candida albicans 2367 assessed as ergosterol content at MIC after 16 hrs by spectrophotometer analysis; assay type: functional; design: scale not given: the % may be the effect or the level left; outline: as §4
Candida tropicalis [22] = test: Antifungal activity against Candida tropicalis ATCC 750 at 2 times MIC after 48 hrs by disc diffusion assay; assay type: functional; outline: as §3
Candida tropicalis [23] = test: Antifungal activity against clinical isolates of Candida tropicalis 2356 at half MIC after 48 hrs by disc diffusion assay; assay type: functional; outline: as §3
Candida tropicalis [24] = test: Antifungal activity against Candida tropicalis ATCC 750 at MIC after 48 hrs by disc diffusion assay; assay type: functional; outline: as §3
Candida tropicalis [25] = test: Inhibition of ergosterol biosynthesis in Candida tropicalis 2356 assessed as ergosterol content at 1/2 MIC after 16 hrs by spectrophotometer analysis; assay type: functional; design: scale not given: the % may be the effect or the level left; outline: as §4
Candida albicans [26] = test: Antifungal activity against clinical isolates of Candida albicans 2323 at 2 times MIC after 48 hrs by disc diffusion assay; assay type: functional; outline: as §3
Candida albicans [27] = test: Antifungal activity against clinical isolates of Candida albicans 2779 at MIC after 48 hrs by disc diffusion assay; assay type: functional; outline: as §3
Candida tropicalis [28] = test: Cytotoxicity against Candida tropicalis ATCC 750 at 1/4 MIC after 24 hrs by WST1 assay
Candida albicans [29] = test: Antifungal activity against Candida albicans ATCC 10261 at half MIC after 48 hrs by disc diffusion assay; assay type: functional; outline: as §3
Candida tropicalis [30] = test: Inhibition of ergosterol biosynthesis in Candida tropicalis 2029 assessed as ergosterol content at MIC after 16 hrs by spectrophotometer analysis; assay type: functional; design: scale not given: the % may be the effect or the level left; outline: as §4
Candida albicans [31] = test: Cytotoxicity against Candida albicans ATCC 10261 at 1/2 MIC after 24 hrs by WST1 assay; assay type: functional; outline: as §2
Candida tropicalis [32] = test: Inhibition of ergosterol biosynthesis in Candida tropicalis 2029 assessed as ergosterol content at 1/2 MIC after 16 hrs by spectrophotometer analysis; assay type: functional; design: scale not given: the % may be the effect or the level left; outline: as §4
Candida albicans [33] = test: Antifungal activity against Candida albicans ATCC 10261 at 2 times MIC after 48 hrs by disc diffusion assay; assay type: functional; outline: as §3
Candida albicans [34] = test: Inhibition of ergosterol biosynthesis in Candida albicans ATCC 10261 assessed as ergosterol content at MIC after 16 hrs by spectrophotometer analysis; assay type: functional; design: scale not given: the % may be the effect or the level left; outline: as §4
Candida albicans [35] = test: Cytotoxicity against clinical isolates of Candida albicans 2779 at 1/4 MIC after 24 hrs by WST1 assay; assay type: functional; outline: as §2
Candida albicans [36] = test: Antifungal activity against clinical isolates of Candida albicans 2779 at half MIC after 48 hrs by disc diffusion assay; assay type: functional; outline: as §3
Candida albicans [37] = test: Cytotoxicity against Candida albicans ATCC 10261 at MIC after 24 hrs by WST1 assay; assay type: functional; outline: as §2
Candida albicans [38] = test: Antifungal activity against clinical isolates of Candida albicans 2323 at MIC after 48 hrs by disc diffusion assay; assay type: functional; outline: as §3
Candida albicans [39] = test: Inhibition of ergosterol biosynthesis in Candida albicans 2779 assessed as ergosterol content at 1/2 MIC after 16 hrs by spectrophotometer analysis; assay type: functional; design: scale not given: the % may be the effect or the level left; outline: as §4
Candida albicans [40] = test: Inhibition of ergosterol biosynthesis in Candida albicans 2323 assessed as ergosterol content at 1/2 MIC after 16 hrs by spectrophotometer analysis; assay type: functional; design: scale not given: the % may be the effect or the level left; outline: as §4
Candida albicans [41] = test: Inhibition of ergosterol biosynthesis in Candida albicans 2779 assessed as ergosterol content at MIC after 16 hrs by spectrophotometer analysis; assay type: functional; design: scale not given: the % may be the effect or the level left; outline: as §4
Candida tropicalis [42] = test: Antifungal activity against Candida tropicalis ATCC 750 at half MIC after 48 hrs by disc diffusion assay; assay type: functional; outline: as §3
Candida tropicalis [43] = test: Antifungal activity against clinical isolates of Candida tropicalis 2356 at MIC after 48 hrs by disc diffusion assay; assay type: functional; outline: as §3
Candida tropicalis [44] = test: Inhibition of ergosterol biosynthesis in Candida tropicalis ATCC 750 assessed as ergosterol content at MIC after 16 hrs by spectrophotometer analysis; assay type: functional; design: scale not given: the % may be the effect or the level left
Outline: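 Cells were harvested, washed, and wet pellet weight recorded. Pellets were saponified in 3 mL 25% alcoholic KOH at 85 °C for 1 h, then sterols extracted into n-heptane. Ergosterol is expressed relative to untreated control cells.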

Candida albicans [45] = test: Antifungal activity against Candida albicans ATCC 10261 at MIC after 48 hrs by disc diffusion assay; assay type: functional; outline: as §3
Candida tropicalis [46] = test: Antifungal activity against clinical isolates of Candida tropicalis 2029 at 2 times MIC after 48 hrs by disc diffusion assay; assay type: functional; outline: as §3
Candida tropicalis [47] = test: Antifungal activity against clinical isolates of Candida tropicalis 2029 at MIC after 48 hrs by disc diffusion assay; assay type: functional; outline: as §3
Candida tropicalis [48] = test: Antifungal activity against clinical isolates of Candida tropicalis 2029 at half MIC after 48 hrs by disc diffusion assay; assay type: functional; outline: as §3
Candida albicans [49] = test: Inhibition of ergosterol biosynthesis in Candida albicans ATCC 10261 assessed as ergosterol content at 1/2 MIC after 16 hrs by spectrophotometer analysis; assay type: functional; design: scale not given: the % may be the effect or the level left; outline: as §4

CCc1ccnc(-c2nccn2Cc2nnc(-c3ccccc3)o2)c1
MIC (Candida tropicalis [1]): > 1000 µg/mL | MIC (Candida albicans [2]): > 1000 µg/mL | MIC (Candida albicans [3]): > 1000 µg/mL | MIC (Candida albicans [4]): > 1000 µg/mL | MIC (Candida tropicalis [5]): > 1000 µg/mL | MIC (Candida albicans [6]): > 1000 µg/mL | MIC (Candida tropicalis [7]): > 1000 µg/mL

CCc1ccnc(-c2nccn2Cc2nnc(-c3ccc([N+](=O)[O-])cc3)o2)c1
Activity (Candida albicans [8]): 16.88% | inhibition zone (IZ) (Candida tropicalis [9]): 9 mm | Activity (Candida tropicalis [10]): 35.57% | Activity (Candida tropicalis [11]): 91% | inhibition zone (IZ) (Candida albicans [12]): 8 mm | inhibition zone (IZ) (Candida albicans [13]): 5 mm | inhibition zone (IZ) (Candida albicans [14]): 1 mm | MIC (Candida tropicalis [1]): 16 µg/mL (≈ 42.5 µM) | MIC (Candida albicans [2]): 16 µg/mL (≈ 42.5 µM) | inhibition zone (IZ) (Candida albicans [15]): 0 mm | inhibition zone (IZ) (Candida albicans [16]): 11 mm | Activity (Candida albicans [17]): 87% | Activity (Candida tropicalis [18]): 57% | Activity (Candida albicans [19]): 47% | Activity (Candida tropicalis [20]): 57.94% | Activity (Candida albicans [21]): 86% | inhibition zone (IZ) (Candida tropicalis [22]): 14 mm | inhibition zone (IZ) (Candida tropicalis [23]): 1 mm | MIC (Candida albicans [3]): 16 µg/mL (≈ 42.5 µM) | inhibition zone (IZ) (Candida tropicalis [24]): 9 mm | Activity (Candida tropicalis [25]): 59% | inhibition zone (IZ) (Candida albicans [26]): 9 mm | inhibition zone (IZ) (Candida albicans [27]): 8 mm | MIC (Candida albicans [4]): 32 µg/mL (≈ 85 µM) | MIC (Candida tropicalis [5]): 16 µg/mL (≈ 42.5 µM) | Activity (Candida tropicalis [28]): 15.6% | inhibition zone (IZ) (Candida albicans [29]): 3 mm | Activity (Candida tropicalis [30]): 89% | Activity (Candida albicans [31]): 35.57% | Activity (Candida tropicalis [32]): 52% | inhibition zone (IZ) (Candida albicans [33]): 15 mm | Activity (Candida albicans [34]): 99% | MIC (Candida albicans [6]): 8 µg/mL (≈ 21.3 µM) | Activity (Candida albicans [35]): 8.02% | inhibition zone (IZ) (Candida albicans [36]): 2 mm | Activity (Candida albicans [37]): 57.94% | inhibition zone (IZ) (Candida albicans [38]): 5 mm | Activity (Candida albicans [39]): 45% | MIC (Candida tropicalis [7]): 64 µg/mL (≈ 170 µM) | Activity (Candida albicans [40]): 31% | Activity (Candida albicans [41]): 89% | inhibition zone (IZ) (Candida tropicalis [42]): 1 mm | inhibition zone (IZ) (Candida tropicalis [43]): 4 mm | Activity (Candida tropicalis [44]): 100% | inhibition zone (IZ) (Candida albicans [45]): 11 mm | inhibition zone (IZ) (Candida tropicalis [46]): 12 mm | inhibition zone (IZ) (Candida tropicalis [47]): 8 mm | inhibition zone (IZ) (Candida tropicalis [48]): 3 mm | Activity (Candida albicans [49]): 43%
